The results in this text go back to ChEMBL document CHEMBL5113557, “Structural Basis for Inhibition of Mutant EGFR with Lazertinib (YH25448)” (ACS Med Chem Lett, 2022).

Experiment [1] concerns the target T1, Receptor tyrosine-protein kinase erbB-2 (Homo sapiens, UniProt P04626). Description: Inhibition of recombinant human N-terminal GST-tagged HER2 wild type (679 to 1255 residues) expressed in baculovirus infected Sf9 insect cells using AQT0794 measured up to 240 mins by fluorescence assay. Summed up: (§1)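 Time-dependent kinetic assay on the HER2 kinase domain with 1000 μM ATP and 15 μM Sox-based substrate sensor. Data come from a single experiment run in duplicate. kinact and Ki were obtained from a two-step fit, and errors are the standard error from the fit.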

For experiment [2], the system named is BaF3. Description: Antiproliferative activity against mouse BAF3 cells harboring EGFR L858R/T790M mutant after 72 hrs by resazurin dye-based fluorescence assay. Type of experiment: functional, cell-based. The following applies: BaF3, 72 h. Summed up: (§2)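 Ba/F3 cells engineered to express each target were exposed to inhibitor for 72 h, after which proliferation was measured.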

In experiment [3] the test system is Epidermal growth factor receptor (Homo sapiens), P00533 [L858R,T790M]. The following applies: NCI-H1975, dose 5-50 nM, time 2.0 hrs.
Experiment [4] deals with BaF3. Description: Antiproliferative activity against mouse BAF3 cells harboring EGFR L858R mutant after 72 hrs by resazurin dye-based fluorescence assay. Type of experiment: functional, cell-based. The following applies: BaF3, 72 h. Summed up: as §2
Experiment [5] addresses T1, Receptor tyrosine-protein kinase erbB-2. Description: Inhibition of HER2 in human BT474 cells assessed as reduction in autophosphorylation at Y1221/1222 residue at 5 to 100 nM after 6 hrs by Western blot analysis. Type of experiment: cell-based. The following applies: BT-474, dose 5-100 nM. Summed up: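 BT474 HER2-overexpressing breast cancer cells were treated with inhibitor at a range of doses for 6 h. Phospho-HER2 (pY1221/1222) was detected by Western blot. The blots shown are representative of three independent experiments.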

For experiment [6] the target is unchanged. Description: Inhibition of recombinant human N-terminal GST-tagged HER2 wild type (679 to 1255 residues) expressed in baculovirus infected Sf9 insect cells assessed as Kinact/Ki ratio using AQT0794 measured up to 240 mins by fluorescence assay. The gist of the method:
as §1

Experiment [7] addresses T2, Epidermal growth factor receptor (Homo sapiens, UniProt P00533). The following applies: Sf21, time <= 240.0 min.
Experiment [8] has as its system BaF3. Description: Antiproliferative activity against mouse BAF3 cells harboring HER2 wild type after 72 hrs by resazurin dye-based fluorescence assay. Type of experiment: functional, cell-based. The following applies: BaF3, 72 h. Summed up:
as §2

The species named for experiment [9] is Homo sapiens. Description: Selectivity ratio of Ki for human N-terminal GST-tagged EGFR wild type (669 to 1210 residues) (unknown origin) to Ki for human N-terminal GST-tagged EGFR L858R/T790M mutant (669 to 1210 residues) (unknown origin).
The species named for experiment [10] is Homo sapiens. Description: Selectivity ratio of Kinact for human N-terminal GST-tagged EGFR (669 to 1210 residues) (unknown origin) L858R/T790M mutant to Kinact for human N-terminal GST-tagged EGFR wild type (669 to 1210 residues) (unknown origin).
Experiment [11] addresses T2, Epidermal growth factor receptor. Description: Inhibition of recombinant human N-terminal GST-tagged EGFR wild type (669 to 1210 residues) expressed in baculovirus infected Sf21 insect cells insect cells using AQT0734 as substrate measured up to 240 mins by fluorescence assay.
Experiment [12] concerns Epidermal growth factor receptor (Homo sapiens), P00533 [L858R,T790M]. To be noted: Sf21, time <= 240.0 min.
Experiment [13] has as its target Epidermal growth factor receptor (Homo sapiens, UniProt P00533, L858R/T790M). Description: Inhibition of recombinant human N-terminal GST-tagged EGFR (669 to 1210 residues) (unknown origin) L858R/T790M mutant expressed in baculovirus infected Sf21 insect cells using AQT0734 as substrate measured up to 240 mins by fluorescence assay.
The species named for experiment [14] is Homo sapiens. Description: Selectivity ratio of Kinact/Ki for human N-terminal GST-tagged EGFR (669 to 1210 residues) (unknown origin) L858R/T790M mutant to Kinact/Ki for human N-terminal GST-tagged EGFR wild type (669 to 1210 residues) (unknown origin).
For experiment [15], the target named is T1, Receptor tyrosine-protein kinase erbB-2. Description: Inhibition of recombinant human N-terminal GST-tagged HER2 wild type (679 to 1255 residues) expressed in baculovirus infected Sf9 insect cells assessed as Kinact using AQT0794 as substrate measured up to 240 mins by fluorescence assay. Summed up:
as §1

The source made the active and inactive calls. The calls are words filed in the database; no cut-off is given here.

Chain of Epidermal growth factor receptor (Homo sapiens), P00533 [L858R,T790M] (P00533 whole entry T790M/L858R, looked up, the tested form may be a part): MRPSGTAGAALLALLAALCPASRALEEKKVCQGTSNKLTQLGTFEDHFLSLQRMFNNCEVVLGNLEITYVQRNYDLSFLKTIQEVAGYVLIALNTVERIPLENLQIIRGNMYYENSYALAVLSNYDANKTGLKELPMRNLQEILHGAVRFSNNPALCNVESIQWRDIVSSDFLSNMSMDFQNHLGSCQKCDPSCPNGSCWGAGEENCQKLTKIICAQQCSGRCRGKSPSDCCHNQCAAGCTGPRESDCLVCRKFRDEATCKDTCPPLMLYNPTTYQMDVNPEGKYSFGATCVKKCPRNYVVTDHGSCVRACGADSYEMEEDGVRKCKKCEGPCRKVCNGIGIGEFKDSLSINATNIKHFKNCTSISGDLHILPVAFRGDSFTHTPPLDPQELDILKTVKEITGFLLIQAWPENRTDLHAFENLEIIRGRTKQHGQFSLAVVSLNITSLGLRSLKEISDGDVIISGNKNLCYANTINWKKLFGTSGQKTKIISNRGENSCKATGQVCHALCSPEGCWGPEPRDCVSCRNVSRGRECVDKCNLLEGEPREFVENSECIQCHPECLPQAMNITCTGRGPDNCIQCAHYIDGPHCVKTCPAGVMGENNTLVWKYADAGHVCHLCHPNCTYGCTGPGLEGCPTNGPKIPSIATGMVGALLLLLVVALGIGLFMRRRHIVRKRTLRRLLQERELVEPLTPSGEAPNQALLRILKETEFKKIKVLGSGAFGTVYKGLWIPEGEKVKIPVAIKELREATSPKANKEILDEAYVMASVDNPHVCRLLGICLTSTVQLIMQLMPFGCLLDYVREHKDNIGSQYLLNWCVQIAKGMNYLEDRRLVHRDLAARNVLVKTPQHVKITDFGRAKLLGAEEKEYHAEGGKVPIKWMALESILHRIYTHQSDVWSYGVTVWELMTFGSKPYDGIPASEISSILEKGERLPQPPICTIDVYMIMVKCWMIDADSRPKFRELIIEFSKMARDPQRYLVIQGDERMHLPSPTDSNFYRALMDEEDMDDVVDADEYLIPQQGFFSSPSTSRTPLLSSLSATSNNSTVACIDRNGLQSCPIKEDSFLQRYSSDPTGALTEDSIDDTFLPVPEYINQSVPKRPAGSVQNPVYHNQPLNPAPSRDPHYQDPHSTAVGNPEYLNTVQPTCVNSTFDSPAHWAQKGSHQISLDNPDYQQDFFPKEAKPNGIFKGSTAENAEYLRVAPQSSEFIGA
T1 sequence (P04626 whole entry, the tested form may be a part): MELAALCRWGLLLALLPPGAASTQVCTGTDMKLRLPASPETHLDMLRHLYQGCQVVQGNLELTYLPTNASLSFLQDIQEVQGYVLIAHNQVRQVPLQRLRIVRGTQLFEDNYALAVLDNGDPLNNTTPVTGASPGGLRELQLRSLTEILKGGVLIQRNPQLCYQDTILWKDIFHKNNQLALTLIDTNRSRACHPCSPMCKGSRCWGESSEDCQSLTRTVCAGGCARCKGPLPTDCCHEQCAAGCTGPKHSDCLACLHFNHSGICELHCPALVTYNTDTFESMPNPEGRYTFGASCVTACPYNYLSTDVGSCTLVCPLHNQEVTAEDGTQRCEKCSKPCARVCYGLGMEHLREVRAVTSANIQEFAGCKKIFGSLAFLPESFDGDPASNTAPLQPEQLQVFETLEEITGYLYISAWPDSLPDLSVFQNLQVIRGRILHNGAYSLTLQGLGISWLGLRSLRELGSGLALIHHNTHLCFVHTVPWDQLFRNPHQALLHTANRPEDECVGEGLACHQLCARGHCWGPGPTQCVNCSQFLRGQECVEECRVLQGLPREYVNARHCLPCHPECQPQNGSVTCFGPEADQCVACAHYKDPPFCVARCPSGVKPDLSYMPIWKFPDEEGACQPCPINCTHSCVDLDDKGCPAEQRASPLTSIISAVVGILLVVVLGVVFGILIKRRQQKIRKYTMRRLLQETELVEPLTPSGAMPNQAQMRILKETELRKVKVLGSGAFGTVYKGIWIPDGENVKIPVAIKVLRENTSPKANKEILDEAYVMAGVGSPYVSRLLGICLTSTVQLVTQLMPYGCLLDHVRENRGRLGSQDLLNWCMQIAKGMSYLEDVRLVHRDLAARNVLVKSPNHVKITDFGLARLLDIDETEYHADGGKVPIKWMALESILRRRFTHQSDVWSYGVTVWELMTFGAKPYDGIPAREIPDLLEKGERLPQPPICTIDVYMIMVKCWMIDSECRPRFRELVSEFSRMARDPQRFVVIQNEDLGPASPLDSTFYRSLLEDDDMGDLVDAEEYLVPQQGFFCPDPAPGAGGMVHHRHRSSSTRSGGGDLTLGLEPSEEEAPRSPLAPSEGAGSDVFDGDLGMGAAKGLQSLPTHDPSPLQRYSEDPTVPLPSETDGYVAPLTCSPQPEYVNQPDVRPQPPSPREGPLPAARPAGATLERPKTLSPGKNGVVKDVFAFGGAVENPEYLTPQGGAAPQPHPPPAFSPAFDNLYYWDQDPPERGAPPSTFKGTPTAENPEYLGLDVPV
T2 sequence (P00533 whole entry): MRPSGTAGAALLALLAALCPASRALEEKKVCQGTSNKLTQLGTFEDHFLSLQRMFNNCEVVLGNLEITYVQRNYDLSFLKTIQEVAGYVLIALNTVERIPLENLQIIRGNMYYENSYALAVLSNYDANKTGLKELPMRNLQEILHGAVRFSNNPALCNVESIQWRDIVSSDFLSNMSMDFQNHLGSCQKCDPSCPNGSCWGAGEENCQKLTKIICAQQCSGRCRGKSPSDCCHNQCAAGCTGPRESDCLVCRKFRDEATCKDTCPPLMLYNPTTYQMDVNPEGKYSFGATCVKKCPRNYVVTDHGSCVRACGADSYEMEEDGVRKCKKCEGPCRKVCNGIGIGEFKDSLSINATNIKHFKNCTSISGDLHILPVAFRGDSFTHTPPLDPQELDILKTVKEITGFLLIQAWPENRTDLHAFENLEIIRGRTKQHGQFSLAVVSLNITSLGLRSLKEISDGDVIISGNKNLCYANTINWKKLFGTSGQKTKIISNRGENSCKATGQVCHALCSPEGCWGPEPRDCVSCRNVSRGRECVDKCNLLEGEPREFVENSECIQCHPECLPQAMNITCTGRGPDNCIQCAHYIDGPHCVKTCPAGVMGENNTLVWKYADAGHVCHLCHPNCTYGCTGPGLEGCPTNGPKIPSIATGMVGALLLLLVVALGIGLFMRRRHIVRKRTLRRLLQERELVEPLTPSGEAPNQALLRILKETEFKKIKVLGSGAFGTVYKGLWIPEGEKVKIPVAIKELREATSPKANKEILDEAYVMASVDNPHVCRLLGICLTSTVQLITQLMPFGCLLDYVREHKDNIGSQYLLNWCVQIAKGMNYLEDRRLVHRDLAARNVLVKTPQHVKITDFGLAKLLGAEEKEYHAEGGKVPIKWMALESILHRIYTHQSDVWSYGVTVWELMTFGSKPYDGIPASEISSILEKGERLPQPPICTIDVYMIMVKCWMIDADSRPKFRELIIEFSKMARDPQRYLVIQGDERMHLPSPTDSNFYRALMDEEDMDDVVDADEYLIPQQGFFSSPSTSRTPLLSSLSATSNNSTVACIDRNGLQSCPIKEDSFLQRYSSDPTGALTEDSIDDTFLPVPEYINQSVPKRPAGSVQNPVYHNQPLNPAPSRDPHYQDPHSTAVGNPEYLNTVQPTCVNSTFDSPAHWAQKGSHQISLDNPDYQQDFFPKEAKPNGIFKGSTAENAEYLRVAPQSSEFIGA
Chain of Epidermal growth factor receptor (Homo sapiens, UniProt P00533, L858R/T790M) (P00533 25-1210 T790M/L858R limits assumed): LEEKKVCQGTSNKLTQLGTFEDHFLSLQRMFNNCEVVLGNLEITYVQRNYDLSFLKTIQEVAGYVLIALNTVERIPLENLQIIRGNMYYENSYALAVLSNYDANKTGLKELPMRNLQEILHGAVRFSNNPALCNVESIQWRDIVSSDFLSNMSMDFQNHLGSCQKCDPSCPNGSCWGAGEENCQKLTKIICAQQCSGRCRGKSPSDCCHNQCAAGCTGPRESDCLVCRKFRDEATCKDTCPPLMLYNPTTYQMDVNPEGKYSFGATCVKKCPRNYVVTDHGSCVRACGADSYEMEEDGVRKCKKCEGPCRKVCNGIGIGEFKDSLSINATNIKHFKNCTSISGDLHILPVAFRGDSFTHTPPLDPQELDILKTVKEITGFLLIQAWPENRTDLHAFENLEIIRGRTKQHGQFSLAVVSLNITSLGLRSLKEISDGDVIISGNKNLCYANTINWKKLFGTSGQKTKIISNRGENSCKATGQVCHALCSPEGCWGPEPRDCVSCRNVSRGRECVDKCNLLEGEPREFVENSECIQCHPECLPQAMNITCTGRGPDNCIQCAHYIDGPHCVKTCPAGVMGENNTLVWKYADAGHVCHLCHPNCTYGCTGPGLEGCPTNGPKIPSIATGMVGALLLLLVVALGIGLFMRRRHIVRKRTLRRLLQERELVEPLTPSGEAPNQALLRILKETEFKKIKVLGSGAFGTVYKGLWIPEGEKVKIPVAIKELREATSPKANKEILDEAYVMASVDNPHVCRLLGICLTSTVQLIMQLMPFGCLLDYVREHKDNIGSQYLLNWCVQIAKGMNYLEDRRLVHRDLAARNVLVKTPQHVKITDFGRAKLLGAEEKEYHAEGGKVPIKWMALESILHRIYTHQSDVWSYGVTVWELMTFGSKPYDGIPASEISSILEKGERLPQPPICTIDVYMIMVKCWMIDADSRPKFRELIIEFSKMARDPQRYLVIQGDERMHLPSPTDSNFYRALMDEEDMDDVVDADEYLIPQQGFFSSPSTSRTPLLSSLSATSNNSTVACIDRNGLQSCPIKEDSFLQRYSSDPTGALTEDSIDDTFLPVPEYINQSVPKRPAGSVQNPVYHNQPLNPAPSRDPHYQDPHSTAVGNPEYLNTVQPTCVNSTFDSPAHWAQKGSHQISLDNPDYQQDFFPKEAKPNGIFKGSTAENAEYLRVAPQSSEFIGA

For `C=CC(=O)Nc1ccc(OC)c(Nc2cc(-c3[nH]c(SC)nc3-c3ccc(F)cc3)ccn2)c1`, the Ki in experiment [1] was determined as 142 nM. Moreover, the EC50 in the experiment with BaF3 [2] was 21 nM; in the experiment on BaF3 [4] it was 0.51 nM. Moreover, the inhibition entry in experiment [3] and in [5] was “Active” each time.
In the case of `C=CC(=O)Nc1cc(Nc2nccc(-n3cc(CN(C)C)c(-c4ccccc4)n3)n2)c(OC)cc1N1CCOCC1` [LAZERTINIB], the Ratio in experiment [6] stood at 6310 M⁻¹ s⁻¹. Also, the Kinact is 0.648 min⁻¹ in experiment [7], 0.235 min⁻¹ in experiment [12] and 0.166 min⁻¹ in experiment [15]. Also, the EC50 is greater than 100 nM in the experiment on BaF3 [8], 7.4 nM with BaF3 [2] and 4.8 nM in the experiment with BaF3 [4]. Further, in the experiment filed under Homo sapiens [9], the Ratio Ki is 8. Besides, the Ki came to 437 nM in experiment [1], 271 nM in [11] and 34 nM in experiment [13]. The values for the Selectivity ratio in the experiment filed under Homo sapiens [10] and in the experiment listed under Homo sapiens [14] were 0.36 and 3.2, respectively. Moreover, the inhibition entry in experiment [3] and in experiment [5] was “Active” throughout.
`C=CC(=O)Nc1cc(Nc2nccc(-c3cn(C)c4ccccc34)n2)c(OC)cc1N(C)CCN(C)C` [OSIMERTINIB]: the EC50 in the experiment on BaF3 [8] came to 34 nM; in the experiment on BaF3 [2], 14 nM; in the experiment on BaF3 [4], 3.2 nM. Also, the inhibition entry in experiment [5] was “Active”.
